# Measurements as given in PubChem BioAssay AID743061 (The Scripps Research Institute Molecular Screening Center, 2013).
# Target: Methionine--tRNA ligase, mitochondrial (Homo sapiens) (UniProt Q96GW9)
# Assay: inhibitors of human mitochondrial MetRS, late-stage follow-up, selectivity assay for T. brucei MetRS inhibitor project, biochemical, radioactivity, round 1 (AID 743061);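 note: 0% = DMSO with full reaction and 100% = DMSO wells lacking tRNA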
# Details: recombinant human mtMetRS, [3H]Met tRNA charging, at 1 µM, stronger effect = higher value
# How it was run: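 Material – recombinant human mitochondrial methionyl-tRNA synthetase (MetRS) · Input – 13 nM enzyme · Also added – 240 nM [3H]methionine with bulk E. coli tRNA acceptor · Compound dosing – 10 and 1 µM · Schedule – 15 min preincubation, 1 h reaction, room temperature · Detection – scintillation counts of TCA-precipitated charged tRNA on filters · Benchmarks – high DMSO, low without tRNA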
row,Structure (SMILES),inhibition [%]
1,O=C(NCCc1nc2ccccc2[nH]1)c1ccc(Cl)c([N+](=O)[O-])c1,2.97
2,O=C(CSc1nnc2c(n1)[nH]c1ccc(Br)cc12)NCc1ccccc1,-0.52
3,O=C(NCCc1nc2ccccc2[nH]1)c1c(F)cccc1F,0.56
4,O=C1CC(NCCc2ccccc2)C(=O)N1c1ccc(Br)cc1 (stereo not given),-12.9
5,O=C(Cn1cc(C(=O)C(=O)N2CCOCC2)c2ccccc21)NCC1CCCO1 (stereo not given),-9.17
6,O=C(C(=O)N1CCOCC1)c1cn(CC(=O)N2CCCc3ccccc32)c2ccccc12,8.2
7,CN(CC(=O)Nc1ccc(Cl)cc1)C(=O)c1ccc(-n2cncn2)c([N+](=O)[O-])c1,-36.7
8,O=C1[C@@H]2Cc3c([nH]c4ccccc34)C(c3cccc([N+](=O)[O-])c3)N2C(=O)CN1CCCO (stereo not given in full),-17.4
9,O=C(NCc1nc2ccccc2[nH]1)C1=C[C@H](c2ccc(Br)cc2)C[C@H](OCCCCO)O1,-6.37
10,COc1ccc(NC(=O)C2CC(=O)n3c(nc4ccccc43)N2)cc1 (stereo not given),-2.67
11,Cc1ccc(C(=O)NCCc2nc3ccccc3[nH]2)cc1C,1.34
12,COc1ccc(CNC(=O)CSc2nnc3c(n2)[nH]c2ccc(F)cc23)cc1,-29.7
13,COc1ccccc1NS(=O)(=O)c1cccc(NC(=O)Nc2ccccc2)c1,-9.69
14,CC(=O)N(CCc1ccccc1)C1CC(=O)N(c2ccc(Br)cc2)C1=O (stereo not given),-17.2
15,CC(C)(C)[C@@H]1C=C(C(=O)NCc2nc3ccccc3[nH]2)O[C@H](OCc2ccc(CO)cc2)C1,-10.6
16,COc1ccc(CCN(C(=O)c2cccc(F)c2)C2CC(=O)N(c3ccc(Br)cc3)C2=O)cc1 (stereo not given),-8.56
17,Cc1cc2cc(C(=O)N3CCCC(c4nc5ccccc5[nH]4)C3)ccc2o1 (stereo not given),-13.2
18,COc1ccccc1NC(=O)Cn1cc(C(=O)C(=O)N2CCOCC2)c2ccccc21,-9.04

row,Structure (SMILES),inhibition [%]
1,CCO[C@@H]1OC(C(=O)NCc2nc3ccccc3[nH]2)=C[C@H](c2ccc(Br)cc2)[C@H]1CCCO,-4.89
2,CC(=O)N(CCc1ccccc1)C1CC(=O)N(c2ccc(Cl)cc2)C1=O (stereo not given),-19.9
3,O=C(NCc1nc2ccccc2[nH]1)C1=C[C@@H](c2ccccc2)C[C@@H](OCc2ccc(CO)cc2)O1,-16.8
4,O=C(NCc1nc2ccccc2[nH]1)C1=C[C@@H](c2ccc(Br)cc2)C[C@@H](OCCCCO)O1,-9.46
5,CCCCn1c(CCNC(=O)c2ccc(F)cc2)nc2ccccc21,3.64
6,COc1ccc2[nH]c3nc(SCC(=O)Nc4ccc5c(c4)OCO5)nnc3c2c1,14.3
7,O=C(NNC(=O)c1ccc(-n2cncn2)c([N+](=O)[O-])c1)c1ccc(Cl)cc1,-30.3
8,O=C(Cn1cc(C(=O)C2CC2)c2ccccc21)Nc1cccc(C(F)(F)F)c1,0.73
9,O=C(NNC(=O)c1cc(-c2ccc(Cl)c(Cl)c2)nc2ccccc12)Nc1ccccc1,-17.1
10,COc1ccccc1NC(=O)CSc1nnc2c(n1)[nH]c1ccc(C)cc12,-3.56
11,CC(C)c1nc2ccc(C(=O)N(C)CCc3nc4ccc(F)cc4[nH]3)cc2o1,-1.54
12,CC(CC(=O)Nc1cccc(Br)c1)=NNC(=O)c1ccc(O)cc1O,-24.6
13,O=C(NCc1nc2ccccc2[nH]1)C1=C[C@H](C2CC2)C[C@H](OCc2ccc(CO)cc2)O1,7.99
14,CNC(=S)N(CCc1ccccc1)C1CC(=O)N(c2ccc(Br)cc2)C1=O (stereo not given),39
15,CCN(CC)C(=O)C(=O)c1cn(CC(=O)Nc2cccc(OC)c2)c2ccccc12,10.6
16,O=C(Cn1cnc2ccccc21)Nc1cccc([N+](=O)[O-])c1,-15.4
17,Cc1ccc2[nH]c3nc(SCC(=O)Nc4ccc(C(F)(F)F)cc4)nnc3c2c1,-10
